# Screens deposited in PubChem BioAssay by several laboratories.
# XBP1 UPR activ – adaptive UPR (XBP1) activation; CHO-XBP1 luciferase reporter, IRE1-XBP1 UPR activation, luminescence; percent of tunicamycin response, DMSO as zero; activation, % at 20 µM; 330,000 tested, 0.33% active;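 active = versus positive control, 20 µM dose yields 30% or more activation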;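 note: 100% = tunicamycin at 10 µg/mL and 0% = DMSO only wells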
#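 Material: CHO cell line with stable XBP1 luciferase reporter; schedule: 16-18 h cell attachment at 37 °C, then 6 h compound exposure; signal: glow luminescence from Steady-Glo reagent; medium: serum-containing F12 medium, 10% FBS; benchmarks: tunicamycin 10 µg/mL and vehicle-only wells; read-out: percent activation relative to tunicamycin reference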
# 697 NFkB inh – lowers PMA/ionomycin-induced NF-kB signal in 697 B cells | 697 B-cell NF-kB luciferase reporter, 16 h | inhibition, % at 4 µM | 330,000 tested, 0.33% active; in the data active = inhibition above about 35%
# Jurkat NFkB inh – inhibitors of the PMA/ionomycin-induced NF-kB reporter in Jurkat cells. PMA/ionomycin-induced NF-kB luciferase reporter, luminescence. inhibition, % at 4 µM. 330,000 tested, 0.53% active; in the data active = inhibition above about 50%
# CHOP UPR activ – activators of apoptotic arm of unfolded protein response (CHOP); activation, % at 10 µM; AID 449763; CHO-CHOP luciferase reporter, UPR activation, luminescence; percent of tunicamycin response over DMSO baseline; 330,000 tested, 0.34% active;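 active = at 10 µM dose, activation of 40% or more, normalized to positive control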;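 note: 100% = tunicamycin at 10 µg/mL and 0% = DMSO alone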
#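 Assay system: CHO-CHOP cells, stable luciferase reporter of PERK-eIF2a-CHOP signalling / Buffer or medium: F12 plus 10% serum / Compound dosing: one dose, 10 µM in 0.5% DMSO / Times: 6 h compound treatment, 37 °C / Technique: luciferase luminescence / Read-out: % reporter activation, DMSO baseline versus tunicamycin full activation / Benchmarks: tunicamycin and DMSO controls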
# CHOP inh – inhibitors of CHOP induction in ER stress response. inhibition, % at 10 µM. CHO-K1 CHOP-promoter luciferase, tunicamycin-induced, 15-18 h. 220,000 tested, 3.8% active;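 active = compounds that reduced the stress-induced luciferase reporter signal by more than about 70% of percent inhibition, limit read from the data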;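 note: 0% = tunicamycin plus vehicle and 100% = wells without tunicamycin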
# Jurkat NFkB conf – inhibitors of the PMA/ionomycin-induced NF-kB reporter in Jurkat cells, retest | shares compounds with Jurkat NFkB inh | Jurkat NF-kB luciferase, 16 h | inhibition, % at 4 µM | 2,700 tested, 27% active | AID 435020;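 active = inhibition reaching about 45% at 4 µM in either replicate, limit read from the data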;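 note: plate controls were PMA/ionomycin stimulated DMSO wells for no effect and unstimulated DMSO wells for full effect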
# An asterisk follows results filed as active; x = no result given. The entries come from a sample that favours hits as a whole.
SMILES,XBP1 UPR activ,697 NFkB inh,Jurkat NFkB inh,CHOP UPR activ,CHOP inh,Jurkat NFkB conf
Cc1nc(NC2=NCN(CCCN3CCOCC3)CN2)nc2c(C)cccc12,-2,-38,64*,0,-27,-2
CSc1ccc(CN2CCN(C(=O)c3ccc([N+](=O)[O-])cc3)CC2)cc1,-2,-27,53*,-2,2,32
O=C(N/N=C/c1ccc(O)cc1)c1[nH]c2ccc(Br)cc2c1-c1ccccc1,17,-3,60*,-1,65,31
N[C@@H](COP(=O)(O)O)C(=O)O,x,x,x,x,-8,x
CC1Cc2ccccc2N1C(=O)/C=C/c1cccc(F)c1 (centres undefined),8,-127,-176,1,29,-102
COc1ccc(S(=O)(=O)N2CCN(C(=O)COc3ccc(C)c(C)c3)CC2)cc1OC,-4,-12,2,1,x,x
Cc1cnc(C(=O)N2CCN(S(=O)(=O)c3cccc(Br)c3)CC2)cn1,4,-11,-15,0,x,x
COc1ccc(S(=O)(=O)Cc2ccc(C(=O)N3CCN(c4cccc(C)c4)C(C)C3)o2)cc1 (centres undefined),-3,-49,61*,0,x,21
C=CC[C@H](CC(=O)NCCO)C(=O)N[C@H](COC(=O)[C@H](CC=C)CC(=O)OC(C)(C)C)c1ccccc1,-2,2,-2,1,x,x
COc1cccc(NC(=O)COC(=O)C2CC2)c1,0,5,-82,4,x,x
O=C(Nc1ccccc1)c1nc2ccccc2s1,1,-131,-205,3,2,-96
